A short description of data set [1]: melting temperature; fluorescence melt of hairpins on a sequencing array, two-state fit, raised by 9.35 °C to match UV melts. Conditions: sodium 0.088 M. The procedure, abridged: (§1)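 On a sequenced MiSeq flow cell, library hairpins with annealed Cy3 and quencher oligos were imaged for Cy3 fluorescence in 2.5 °C steps up to 60 °C, in 50 mM Na-HEPES pH 8.0, 25 mM NaCl. Normalisation used pre-quench Cy3 and control constructs. Bootstrapped two-state fits gave melting temperature and folding enthalpy, combined by inverse variance across four replicates and with fitted temperatures raised by 9.35 °C to match UV melts.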

The nature of data set [2]: folding enthalpy; higher = less favourable; fluorescence melt of hairpins on a sequencing array, two-state fit. Conditions: sodium 0.088 M. The procedure, abridged:
as §1

In the case of GCAGTTCGAAAGAATTGC (((.(((....))).))), in data set [1], the Tm is 52.6 °C. Also, in data set [2], the folding enthalpy is -38.5 kcal/mol.
Consider GTCTACGAAAGTACGGAC ((((((....)))..))), for which, in data set [1], the Tm was found to be 34.1 °C. Also, the folding enthalpy in data set [2] was -12.1 kcal/mol.
In the same order, the values of GTAGGCGAAAGCCCTAC ((((((....))).))) are 47.7 °C and -14.8 kcal/mol.
In the same order, the values of GCCACGGGAAACCACGGC (((..((....))..))) are 46.5 °C and -34.4 kcal/mol.
In the same order, the values of GTCGTTGGAAACGATGAC (((.(.(....).).))) are 49 °C and -13.5 kcal/mol.
In the case of GCGTAGCGAAAGCATCGC (((..((....))..))), in data set [1], the Tm was 55.1 °C. In data set [2], the folding enthalpy was -15.4 kcal/mol.
In the case of GCAGAAGGAAACCTCTGC (((((.(....).))))), in data set [1], the Tm stood at 45.2 °C. The folding enthalpy in data set [2] was -28.2 kcal/mol.
On the same counts, the results for GCCGCTGGAAACAGTGGC (((.(((....))).))) are 62.9 °C and -50.7 kcal/mol.
Regarding GCACTGCGAAAGCGGGGC ((.(.((....)).).)), the Tm in data set [1] was determined as 67.2 °C. In data set [2], the folding enthalpy was -33.5 kcal/mol.
On the same counts, the results for GAAGTGGGAAACCACTCC (.(((((....))))).) are 38.4 °C and -14 kcal/mol.
On the same counts, the results for GCCAACGAAAGTTCTGGC ((((((....)))..))) are 38 °C and -24.9 kcal/mol.
With GATCCGCGCCGGATC ((((((...)))))), the Tm in data set [1] was 60 °C. Further, the folding enthalpy in data set [2] is -33.9 kcal/mol.
For the sequence GCGGGAGACCGC ((((....)))), the Tm in data set [1] stood at 66.3 °C. For the same sequence, the folding enthalpy in data set [2] was -14.4 kcal/mol.
On the same counts, the results for GTCGAAGGAAACTTCAAC ((.((((....)))).)) are 26.9 °C and -12.4 kcal/mol.
GGCCGCGGAAACGCAGCC (((.(((....))).))): in data set [1], the Tm came out at 61.3 °C. Also, in data set [2], the folding enthalpy was -38.1 kcal/mol.
On the same counts, the results for CGGACGGAAACGTGCCCG ((((((....)))..))) are 35.9 °C and -14.8 kcal/mol.
Consider GTGATAGGAAACCATCAC (((((.(....).))))), for which the Tm in data set [1] is 39.3 °C. Further, in data set [2], the folding enthalpy was -34.9 kcal/mol.
Take GCGAAAGGAAACTCTCGC ((((.((....)).)))): the Tm in data set [1] amounted to 38.3 °C. Further, the folding enthalpy in data set [2] was -28.1 kcal/mol.
Consider GACATGCGAAAGCACGTC (((.(((....))).))), for which the Tm in data set [1] came to 52.4 °C. For the same sequence, the folding enthalpy in data set [2] was -26.3 kcal/mol.
On the same counts, the results for GATCGGTTCGCCGATC ((((((....)))))) are 61.4 °C and -45 kcal/mol.
In the same order, the values of GAGGACGGAAACGTTCTC (((.(((....))).))) are 51.6 °C and -41.9 kcal/mol.
In the same order, the values of GATGATGGAAACATTGTC ((..(((....)))..)) are 28.8 °C and -27.9 kcal/mol.
With GCATCCGAAAGGAGCTGC ((((((....)))..))), the Tm in data set [1] is 50.6 °C. Besides, in data set [2], the folding enthalpy was -19.2 kcal/mol.
In the same order, the values of GATCAAACATTGATC ((((((...)))))) are 41.2 °C and -31.4 kcal/mol.
In the same order, the values of GTGGGTGGAAACACTCGC (.(.(((....))).).) are 42 °C and -24.7 kcal/mol.
On the same counts, the results for GATCCCTAGAGGGATC ((((((....)))))) are 59 °C and -40.2 kcal/mol.
With GATGATACGAAAGTAATC (((..(((....)))))), the Tm in data set [1] was 27.5 °C. Moreover, in data set [2], the folding enthalpy is -16.5 kcal/mol.
In the same order, the values of GAAAAGGGAAACCTTTCC (.(((((....))))).) are 27.7 °C and -13.9 kcal/mol.
For GCGGACGGAAACACCCGC ((((..(....)..)))), in data set [1], the Tm stood at 41.9 °C. For the same sequence, in data set [2], the folding enthalpy was -26.9 kcal/mol.
In the same order, the values of GACCACGAAAGTGGGGTC ((((((....)))..))) are 61.2 °C and -13.2 kcal/mol.
On the same counts, the results for GGCTTTGGAAACGAAGCC (((((.(....).))))) are 54 °C and -43.6 kcal/mol.
On the same counts, the results for GCGCATCGAAAGATTCGC (((.(((....))).))) are 52.2 °C and -38.9 kcal/mol.
GCACAGCGAAAGCATTGC (((..((....))..))): in data set [1], the Tm came to 38.2 °C. In addition, the folding enthalpy in data set [2] is -14.4 kcal/mol.
On the same counts, the results for GTGTATCCGAAAGGACAC (((..(((....)))))) are 42.2 °C and -21.6 kcal/mol.
In the same order, the values of GATCATTTTATGATC ((((((...)))))) are 51.4 °C and -30.4 kcal/mol.
In the same order, the values of GGTTCGGGAAACCGGATC (.(.(((....))).).) are 38.2 °C and -18.3 kcal/mol.
Turning to GATCAGGGTCTGATC ((((((...)))))), the Tm in data set [1] was found to be 49.7 °C. In addition, the folding enthalpy in data set [2] is -24.1 kcal/mol.

The record behind these values is the array DNA melting data of Ke et al. (doi:10.1101/2024.01.08.574731).
